# Measured values of several laboratories.
# Each line is one published result; the experiments were not run side by side.
# Target: RAC-alpha serine/threonine-protein kinase (AKT1, Homo sapiens, UniProt P31749)
SMILES,assay,conditions,quantity,result
Cn1cncc1[C@](O)(COc1ccc(C#N)cc1-c1ccc(OC(F)(F)F)cc1)c1ccc(C#N)cc1,"cell-free assay, competition with immobilised ligand",1 µM,remaining binding,84%
Cn1cc(-c2cc(F)cc(N3CCn4c(cc5c4CCCC5)C3=O)c2CO)cc(Nc2ccc(N3CCN(C4COC4)CC3)cn2)c1=O,"enzyme activity, inhibitor",0.1 µM,inhibition,5%
O=c1[nH]c2ccccc2n1C1CCN(Cc2ccc(-c3[nH]c4cc5ncnc5cc4nc3-c3ccccc3)cc2)CC1,cell-free assay,0.5 µM,remaining signal,114%
COc1cc(Nc2ncc(F)c(Nc3ccc4c(n3)NC(=O)C(C)(C)O4)n2)cc(OC)c1OC,"binding, competition with immobilised ligand",10 µM,inhibition,0%
COc1ncccc1-c1cnn2ccc(N3CCN(C(=O)OC(C)C)CC3)nc12,"binding, competition with immobilised ligand",1 µM,remaining binding,100%
C#Cc1n[nH]c2c(-c3cn([C@@H](C)c4ccccc4)c(=O)[nH]c3=O)cc(F)cc12,"enzyme activity, inhibitor",0.1 µM,inhibition,1.4%
O=C(NCc1ncc(C(F)(F)F)cc1Cl)c1ccc2c(c1)C1(CCS(=O)(=O)CC1)[C@H](C1CC1)N2S(=O)(=O)c1ccc(F)cc1,"cell-free assay, competition with immobilised ligand",1 µM,remaining binding,96%
CC(C)(C)c1cc(C=C(C#N)C#N)cc(Br)c1O,"enzyme activity, inhibitor",0.5 µM,remaining activity,108%
Cn1cc(-c2cccc(N3CCc4c(sc5c4CC(C)(C)C5)C3=O)c2CO)cc(Nc2ccncn2)c1=O,"enzyme activity, inhibitor",1 µM,inhibition,4%
C#Cc1n[nH]c2c(-c3cn(C(C)c4ccccn4)c(=O)[nH]c3=O)cc(F)cc12 (stereo not drawn),"enzyme activity, inhibitor",1 µM,inhibition,3.7%
Nc1ncc(-c2nc(N3CCOCC3)nc(N3CCOCC3)n2)c(C(F)F)n1,"binding, competition with immobilised ligand",10 µM,remaining binding,94%
Cc1nn(C)cc1-c1nc2c(N3CCN(Cc4ccc(Cl)cc4)CC3)c(Cl)cnc2[nH]1,"binding, competition with immobilised ligand",1 µM,remaining binding,100%
